Results collected from several papers.
Lines come from different studies, so protocols differ.

SMILES	assay	test system	setting	quantity	result
CCCCCCCC(=O)NC[C@H](NC(=O)[C@H](CO)NC(=O)CN)C(=O)N[C@@H](Cc1ccccc1)C(=O)N[C@@H](CC(C)C)C(=O)N[C@@H](CO)C(=O)N1CCC[C@H]1C(=O)N[C@@H](CCC(=O)O)C(=O)O	chemical stability	PBS	1 mM, 24 h, pH 7.4	compound remaining	100%
COc1ccc(NC(=O)N2CCCCN3[C@H](CN(C)C)[C@H](c4ccc(C#Cc5ccccc5)cc4)[C@@H]3C2)cc1	–	mouse, plasma	intravenous	Vd	29 L/kg
Cc1nc([C@@](C)(CC2CC2)NC(=O)c2cc(OCC(F)(F)F)c(C3CC3)cn2)no1	–	C57BL/6 mouse, plasma	intravenous	Vd	4 L/kg
CN[C@H](CC(C)C)C(=O)N[C@H]1C(=O)N[C@@H](CC(N)=O)C(=O)N[C@H]2C(=O)NC3C(=O)N[C@H](C(=O)N[C@H](C(=O)NCCC[N+](C)(C)C)c4cc(O)cc(O)c4-c4cc3ccc4O)[C@H](O)c3ccc(c(Cl)c3)Oc3cc2cc(c3OC2OC(CO)C(O)[C@H](O)[C@@H]2O[C@H]2CC(C)(NCc3ccc(-c4ccc(Cl)cc4)cc3)[C@H](O)[C@H](C)O2)Oc2ccc(cc2Cl)[C@H]1O (some centres unmarked)	–	mouse, plasma	intravenous, 10 mg/kg	Vd	1.25 L/kg
COc1cc(C(=O)NC2CCN(C)CC2)c(F)cc1Nc1ncc(C(F)(F)F)c(Oc2cccc3c2C(=O)N(C)C3)n1	–	human, plasma	oral, 25 mg, multiple doses, once daily, patients	half-life	1670 min
C=CCNc1c(O)cc2c(O)c1C[C@@H](C)C[C@H](OC)[C@H](O)[C@@H](C)/C=C(\C)[C@H](OC(N)=O)[C@@H](OC)/C=C\C=C(/C)C(=O)N2	–	human, plasma	intravenous, 400 mg/m², patients, infusion	half-life	136 min
Nc1ncnc2c1ncn2[C@@H]1O[C@@H]2COP(=O)([S-])O[C@@H]3[C@H](O)[C@@H](COP([O-])(=S)O[C@H]2[C@H]1O)O[C@H]3n1cnc2c(N)ncnc21.[Na+].[Na+] (some centres unmarked)	chemical stability, HPLC	bovine, serum	–	half-life	4020 min
N=C(N)NCCC[C@@H](NC(=O)[C@@H](N)Cc1ccccc1)C(=O)N[C@@H](Cc1ccccc1)C(=O)N[C@@H](CCCCN)C(N)=O	–	human, plasma	subcutaneous, 25 mg, multiple doses, once daily, patients	half-life	240 min
CCN(CC)CCCC[C@H](NC(=O)[C@H](CC(C)C)NC(=O)[C@H](C)NC(=O)[C@H](Cc1ccccc1)NC(=O)c1ccc(C(C)(C)C)cc1)C(=O)N[C@@H](CO)C(=O)OC	–	male Swiss mouse, blood	intravenous, 3 mg/kg	Vd	0.19 L/kg
Cc1nonc1Cn1nnc2c(N3CC[C@H](O)C3)nc(C(C)(C)C)nc21	–	C57BL/6 mouse, plasma	intravenous	Vd	4.1 L/kg
CC(=C/C=C/C(C)=C/C(=O)O)/C=C1\CCCc2ccccc21	–	human, plasma	oral, 10 mg, single dose, fasted, healthy volunteers	half-life	346 min
